Source: PubChem (several laboratories)
An excerpt weighted towards active compounds, which were near 2% of everything screened.
NR2E3 ag-1 = activates human NR2E3 receptor | Q9Y5X4 | CHO-S Gal4-NCOR/VP16-NR2E3 two-hybrid, luciferase | inhibition of corepressor binding, % at 3.98 µM | 360,000 tested, 0.35% active | AID 602229;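 active = inhibition above the mean of all tested compounds plus 3 SD, cut at about 70% in these data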;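 also: 0% = DMSO with NR2E3 transfected cells and 100% = cells lacking NR2E3 construct; higher means lower luciferase signal from less NR2E3 corepressor binding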
Target sequence (Q9Y5X4 whole entry, looked up, the tested form may be a part): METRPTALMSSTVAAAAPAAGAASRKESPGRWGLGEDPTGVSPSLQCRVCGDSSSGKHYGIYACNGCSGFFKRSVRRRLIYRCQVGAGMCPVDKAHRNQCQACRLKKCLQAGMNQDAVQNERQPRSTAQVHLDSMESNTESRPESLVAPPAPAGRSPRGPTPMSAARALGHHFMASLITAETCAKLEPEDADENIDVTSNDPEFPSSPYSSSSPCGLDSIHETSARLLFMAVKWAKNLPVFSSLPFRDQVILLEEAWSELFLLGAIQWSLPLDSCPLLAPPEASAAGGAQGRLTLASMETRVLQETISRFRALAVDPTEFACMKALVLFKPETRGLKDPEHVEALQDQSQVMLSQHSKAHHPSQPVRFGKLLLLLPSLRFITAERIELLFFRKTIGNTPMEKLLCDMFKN
T cell modulator = T cell immune modulation candidate; 2C CD8+ T cell-vesicle binding, flow cytometry; active compounds read low; response (vesicle binding), % at 7 µM; 330,000 tested, 0.068% active; AID 2052;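 active = response, share of CD8 T cells binding vesicles, and their 90th percentile fluorescence all below set limits, cut at about 80% in these data, passing the limit was not always enough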;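 also: values below 100% mean blocked vesicle binding to the CD8+ T cells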
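Material: murine 2C transgenic CD8+ T lymphocytes / Also added: QL9-peptide-loaded Drosophila micro-vesicles bearing Ld, ICAM-1 and B7-1 / Schedule: binding step 1.5 h, 37 °C, antibody labelling 20 min, ice / Signal: flow cytometry, PE anti-B7-1 (FL2) versus Alexa647 anti-CD8 (FL8), PFA-fixed / Evaluation: percent CD8+ FL2 mean versus row control / Benchmarks: naked versus QL9-loaded vesicles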
Myeloid diff 2 = promotes myeloid progenitor differentiation; ER-HoxA9 myeloid progenitors, lysozyme-GFP differentiation, flow cytometry; calls only at 10 µM; 360,000 tested, 1% active;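 active = normalized GFP-positive differentiation at or above the plate's own cutoff, the solvent-only control mean plus 3 SD; inconclusive = no clear call, values can overlap the other calls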;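 also: cells exposed to compound for four days before flow analysis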
NR2E3 ag-2 = agonists of human nuclear receptor NR2E3; Q9Y5X4; GST-NR2E3/biotin-RetCOR TR-FRET, 1536-well; inhibition of corepressor binding, % at 4.78 µM; 320,000 tested, 0.12% active;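 active = percent inhibition above the cutoff of mean plus 3 SD of all tested compounds, set per screening campaign, cut at about 20% in these data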;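 also: 0% = DMSO wells and 100% = biotin wells as full block of FRET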
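Material: NR2E3–RetCOR corepressor complex | Quantity: 1.35 nM GST-tagged NR2E3 final | Schedule: 5 h at 4 °C | Replication: Singlicate compound wells | Reagent: RetCOR corepressor, biotinylated, 7 nM | Controls: Biotin wells as high control, 0.6% DMSO wells as low control | Signal: TR-FRET, Eu(K)-anti-GST donor, streptavidin-D2 acceptor, ex 340, em 617/671 nm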
GAA850 FXN act = frataxin GAA850 promoter activation; activation, % at 6 µM; HEK293 lucGAA850 FXN promoter luciferase reporter, 24 h; percent of 10 µM SAHA response; AID 540364; 360,000 tested, 0.56% active;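 active = activation above the average of all compounds screened plus 3 SD, cutoff fixed separately per campaign, cut at about 7.5% in these data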;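 also: 0% = DMSO wells and 100% = 10 µM SAHA wells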
* marks the source's active call; other numbers are inactive results; i = inactive; ? = inconclusive; . = no result shown; + = active, no number.

SMILES	NR2E3 ag-1	T cell modulator	Myeloid diff 2	NR2E3 ag-2	GAA850 FXN act
Cc1ccc(S(=O)(=O)Nc2cccc(S(=O)(=O)Nc3ccccc3C(=O)O)c2)c(C)c1	-4	175	i	.	-1
Cc1ccc(OCC(O)Cn2c(=N)n(Cc3ccccc3)c3ccccc32)cc1 (stereo not given)	37	180	+	3	-14
COC(=O)c1ccc2c(=O)[nH]c(CSc3nc(-c4ccc(F)cc4)cs3)nc2c1	-45	78*	i	0	1
Cc1ccc(-c2cc(C(=O)NCCCN3CCOCC3)no2)cc1	35	349	i	0	-9
CCOC(=O)c1c(-c2ccc(OC)cc2)oc2c1C(OC(C)=O)CCC2 (stereo not given)	-45	.	i	.	.
Cc1cc(NC(=O)CSc2nnc(-c3ccncc3)n2C)n(-c2ccccc2)n1	-33	475	+	-2	0
O=C(c1ccco1)N1CCN(C(=O)c2cn(-c3ccccc3)nc2-c2ccc(F)cc2)CC1	-21	.	i	.	0
Cc1ccc(NC(=O)c2nnn(CC(=O)Nc3ccccc3)c2N)cc1C	-17	434	+	0	0
O=C(C[C@@H]1C=C[C@H](NS(=O)(=O)c2ccccc2F)[C@@H](CO)O1)NCCCN1CCOCC1	.	.	i	.	.
C=CCn1c(=O)c(C(=O)Nc2ncccc2C)c(O)c2ccccc21	-4	.	i	.	0
CN(CC(=O)NCCc1ccc(Cl)cc1)S(=O)(=O)c1ccc2c(c1)c(=O)n(C)c(=O)n2C	6	569	i	4	-2
CC(C)(C)S(=O)N1Cc2cc(C(=O)Nc3ccc(-c4ccccc4)cc3)nc(-c3cccc(-c4cc5ccccc5o4)c3)c2[C@@H]1CCO (stereo not given in full)	3	.	i	.	.
CCCCn1nnnc1C1(C)CCC(=O)N1CCc1c[nH]c2ccccc12 (stereo not given)	5	.	i	.	.
COc1ccc(NC(=O)/C(Cl)=C(/Cl)S(=O)(=O)Cc2ccc(C)cc2)cn1	86*	.	?	.	-15
CN(C)c1ccc(NC(=O)c2cccc([N+](=O)[O-])c2)c2ccccc12	-11	184	+	2	1
COc1ccc(C(=O)N(C)[C@H]2C[C@H]3c4[nH]c5ccccc5c4CCN3C(=O)[C@H]2CO)cc1	10	.	i	.	1
Cc1ccc(S(=O)(=O)c2c(N)n(Cc3ccco3)c3nc4ccccc4nc23)cc1	8	249	i	-2	1
O=C(NCc1cccs1)C1C(=O)Nc2ccccc2C(=O)N1Cc1ccccc1 (stereo not given)	.	.	i	.	.
COC(=O)C1=C(C)NC(=S)NC1c1ccc(-c2cc(Cl)ccc2Cl)o1 (stereo not given)	-35	149	i	-1	-3
N#Cc1c(F)cccc1NCc1cccnc1	-46	242	i	-4	1
O=C(CN1CCOCC1)NCC12CC3CC(CC(C3)C1)C2	6	245	+	0	2
CCCN1CCc2c(sc(NC(=O)c3ccc(S(=O)(=O)N(C)c4ccccc4)cc3)c2C(N)=O)C1	0	260	+	0	1
C=C(C1=CCN(S(=O)C(C)(C)C)[C@@H]1CCO)c1ccccc1 (stereo not given in full)	-14	.	i	.	0
Cc1cc(N2C(=O)C(O)=C(C(=O)c3cccs3)C2c2ccccc2)no1 (stereo not given)	21	i	i	6	1
Cc1ccc(S(=O)(=O)N2[C@@H](c3ccc(C(C)(C)C)cc3)C(C(=O)O)=CC[C@H]2c2ccc(Cl)c(Cl)c2)cc1	-11	294	i	.	-1
CCOC(=O)c1ccc2nc3c(cc2c1)CCS3	-90	486	i	7	12*
Nc1ccccc1SC(CC(=O)c1ccccc1)c1cccc([N+](=O)[O-])c1 (stereo not given)	-70	.	i	.	11*
CC(=O)N1N=C2/C(=C/c3ccccc3)CCCC2C1c1ccccc1 (stereo not given)	4	71*	i	0	1
Cc1ccc(/C=C2/NC(=O)N(Cc3ccccc3F)C2=O)s1	-68	171	+	3	2
